Results published in ChEMBL document CHEMBL2413001, “Exploring pyrimidine-substituted curcumin analogues: design, synthesis and effects on EGFR signaling” (Bioorg Med Chem, 2013).
Active and inactive are the calls of the source. The calls are words filed in the database; no cut-off is given here.

Columns and labels:
[1] = system: HCT-116; test: Induction of apoptosis in human HCT116 cells assessed as ratio of Bax to Bcl-2 expression at 5 uM after 72 hrs by Western blot analysis relative to control; format: functional
In short: (§1)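 HCT116 only, seeded at 8 × 10⁴ cells/ml in 15 cm dishes for 24 h, then treated for 72 h at 20 µM or at 5, 10 and 20 µM. Lysed in Triton lysis buffer (pH 7.5) with inhibitors, sonicated, and protein assayed by BCA. Western blots were developed by ECL. Band intensities were normalized to β-actin, as means of three independent experiments; the Bax/Bcl-2 ratio was expressed relative to untreated control.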

[2] = system: HCT-116; test: Induction of apoptosis in human HCT116 cells assessed as ratio of Bax to Bcl-2 expression at 10 uM after 72 hrs by Western blot analysis relative to control; format: functional; in short: as §1
[3] = system: HCT-116; test: Induction of apoptosis in human HCT116 cells assessed as ratio of Bax to Bcl-2 expression at 20 uM after 72 hrs by Western blot analysis relative to control; format: functional; in short: as §1
[4] = system: HCT-116; test: Induction of apoptosis in human HCT116 cells assessed as increase in Bax expression after 72 hrs by Western blot analysis; format: functional, cell-based; in short: as §1
[5] = system: HCT-116; test: Induction of apoptosis in human HCT116 cells assessed as reduction in Bcl-2 expression after 72 hrs by Western blot analysis; format: functional, cell-based; in short: as §1
[6] = system: HCT-116; test: Induction of apoptosis in human HCT116 cells assessed as effect on HSP-90 expression after 72 hrs by Western blot analysis; format: functional, cell-based; in short: as §1
[7] = system: HCT-116; test: Induction of apoptosis in human HCT116 cells assessed as effect on HSP-70 expression after 72 hrs by Western blot analysis; format: functional, cell-based; in short: as §1
[8] = system: HCT-116; test: Induction of apoptosis in human HCT116 cells assessed as PARP cleavage after 72 hrs by Western blot analysis; format: functional, cell-based; in short: as §1
[9] = system: HCT-116; test: Induction of apoptosis in human HCT116 cells assessed as caspase-3 activation after 72 hrs by Western blot analysis; format: functional, cell-based; in short: as §1
[10] = target: Epidermal growth factor receptor (Homo sapiens) (UniProt P00533); test: Inhibition of EGFR signaling in human HCT116 cells assessed as effect on CDK4 expression at 5 to 20 uM after 24 hrs by Western blot analysis; format: cell-based; settings: HCT-116
Sequence of Epidermal growth factor receptor (Homo sapiens) (P00533 whole entry): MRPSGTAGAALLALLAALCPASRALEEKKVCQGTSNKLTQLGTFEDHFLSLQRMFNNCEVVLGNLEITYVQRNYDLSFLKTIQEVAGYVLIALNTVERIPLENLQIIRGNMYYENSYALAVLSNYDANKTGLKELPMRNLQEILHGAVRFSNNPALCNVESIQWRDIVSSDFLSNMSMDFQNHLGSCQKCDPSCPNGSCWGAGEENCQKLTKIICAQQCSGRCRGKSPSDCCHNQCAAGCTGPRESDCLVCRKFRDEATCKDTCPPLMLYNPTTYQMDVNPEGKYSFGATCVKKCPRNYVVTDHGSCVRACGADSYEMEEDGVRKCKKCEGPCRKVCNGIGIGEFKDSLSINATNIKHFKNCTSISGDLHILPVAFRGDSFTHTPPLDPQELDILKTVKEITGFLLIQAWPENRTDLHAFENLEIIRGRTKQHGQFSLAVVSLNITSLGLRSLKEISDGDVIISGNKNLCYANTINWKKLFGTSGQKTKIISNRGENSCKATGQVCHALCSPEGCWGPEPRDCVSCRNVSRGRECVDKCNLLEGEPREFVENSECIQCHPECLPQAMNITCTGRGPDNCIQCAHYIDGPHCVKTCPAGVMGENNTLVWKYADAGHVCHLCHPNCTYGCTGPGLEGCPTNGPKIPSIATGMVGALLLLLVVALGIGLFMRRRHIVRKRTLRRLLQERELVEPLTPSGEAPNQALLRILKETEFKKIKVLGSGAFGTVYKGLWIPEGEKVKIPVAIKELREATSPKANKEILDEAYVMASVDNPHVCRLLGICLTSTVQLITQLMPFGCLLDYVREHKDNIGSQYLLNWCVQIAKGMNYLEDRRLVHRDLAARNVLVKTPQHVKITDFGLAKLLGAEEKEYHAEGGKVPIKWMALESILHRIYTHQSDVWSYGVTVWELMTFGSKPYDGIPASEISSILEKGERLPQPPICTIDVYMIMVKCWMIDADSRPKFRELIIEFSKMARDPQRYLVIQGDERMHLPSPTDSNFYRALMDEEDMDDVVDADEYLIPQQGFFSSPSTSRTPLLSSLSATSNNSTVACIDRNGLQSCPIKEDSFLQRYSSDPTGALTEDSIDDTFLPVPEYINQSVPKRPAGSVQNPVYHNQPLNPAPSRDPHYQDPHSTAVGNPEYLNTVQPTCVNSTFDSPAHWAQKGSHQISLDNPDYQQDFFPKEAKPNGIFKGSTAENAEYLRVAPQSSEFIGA

[11] = target: Epidermal growth factor receptor (Homo sapiens) (UniProt P00533); test: Inhibition of EGFR signaling in human HCT116 cells assessed as inhibition of Rb expression after 24 hrs by Western blot analysis; format: cell-based; settings: HCT-116
[12] = target: Epidermal growth factor receptor (Homo sapiens) (UniProt P00533); test: Inhibition of EGFR signaling in human HCT116 cells assessed as effect on CDK2 expression at 5 to 20 uM after 24 hrs by Western blot analysis; format: cell-based; settings: HCT-116
[13] = target: Epidermal growth factor receptor (Homo sapiens) (UniProt P00533); test: Inhibition of EGFR signaling in human HCT116 cells assessed as inhibition of cyclin E1 expression after 24 hrs by Western blot analysis; format: cell-based; settings: HCT-116
[14] = target: Epidermal growth factor receptor (Homo sapiens) (UniProt P00533); test: Inhibition of EGFR signaling in human HCT116 cells assessed as inhibition of cyclin D1 expression after 24 hrs by Western blot analysis; format: cell-based; settings: HCT-116
[15] = target: Epidermal growth factor receptor (Homo sapiens) (UniProt P00533); test: Inhibition of EGFR signaling in human HCT116 cells assessed as induction of p21 WAF-1/CIP-1 expression at 5 uM after 24 hrs by Western blot analysis relative to control; format: cell-based; settings: HCT-116
[16] = target: Epidermal growth factor receptor (Homo sapiens) (UniProt P00533); test: Inhibition of EGFR signaling in human HCT116 cells assessed as induction of p21 WAF-1/CIP-1 expression at 10 uM after 24 hrs by Western blot analysis relative to control; format: cell-based; settings: HCT-116
[17] = target: Epidermal growth factor receptor (Homo sapiens) (UniProt P00533); test: Inhibition of EGFR signaling in human HCT116 cells assessed as induction of p21 WAF-1/CIP-1 expression at 20 uM after 24 hrs by Western blot analysis relative to control; format: cell-based; settings: HCT-116
[18] = system: HCT-116; test: Cell cycle arrest in human HCT116 cells assessed as accumulation at G0/G1 phase at 5 uM after 24 hrs by flow cytometry relative to control; format: functional, cell-based
In short: (§2)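 HCT116 or HT29 cells seeded at 4 × 10⁴ cells/ml in 6-well plates and left 24 h to attach, then exposed for 24 h in complete McCoy's 5A (5% FBS) with 0.1% DMSO final, at 5, 10 or 20 µM. Floating and trypsinized cells were pooled, PBS-washed, fixed overnight in 70% ethanol at 4 °C and stained with PI/RNase for 15 min at room temperature. Flow DNA content gave G0/G1, S and G2/M fractions as fold of control, from three independent assays.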

[19] = system: HT-29; test: Cell cycle arrest in human HT-29 cells assessed as accumulation at G0/G1 phase at 5 uM after 24 hrs by flow cytometry relative to control; format: functional, cell-based; in short: as §2
[20] = system: HT-29; test: Cell cycle arrest in human HT-29 cells assessed as increase in G2/M population at 10 uM after 24 hrs by flow cytometry relative to control; format: functional; in short: as §2
[21] = system: HT-29; test: Cell cycle arrest in human HT-29 cells assessed as increase in G2/M population at 5 uM after 24 hrs by flow cytometry relative to control; format: functional; in short: as §2
[22] = system: HT-29; test: Cell cycle arrest in human HT-29 cells assessed as increase in G2/M population at 20 uM after 24 hrs by flow cytometry relative to control; format: functional; in short: as §2
[23] = system: HCT-116; test: Cell cycle arrest in human HCT116 cells assessed as increase in G2/M population at 10 uM after 24 hrs by flow cytometry relative to control; format: functional; in short: as §2
[24] = system: HCT-116; test: Cell cycle arrest in human HCT116 cells assessed as increase in G2/M population at 5 uM after 24 hrs by flow cytometry relative to control; format: functional; in short: as §2
[25] = system: HCT-116; test: Cell cycle arrest in human HCT116 cells assessed as increase in G2/M population at 20 uM after 24 hrs by flow cytometry relative to control; format: functional; in short: as §2
[26] = system: HCT-116; test: Inhibition of EGFR protein expression in human HCT116 cells after 72 hrs by Western blot analysis; format: functional, cell-based
In short: (§3)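 HCT116 or HT29 seeded at 8 × 10⁴ cells/ml in 15 cm dishes for 24 h, then treated for 72 h at 20 µM or at 5, 10 and 20 µM. Whole-cell lysates were made in Tris-HCl/NaCl/Triton buffer with phosphatase and protease inhibitors (pH 7.5), sonicated and cleared at 10,000g; protein was measured by BCA. Blots were blocked in 5% milk/TBST and developed by ECL. P-EGFR(Tyr1068) and total EGFR bands were normalized to β-tubulin, as means of three experiments.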

[27] = system: HT-29; test: Inhibition of EGFR protein expression in human HT-29 cells after 72 hrs by Western blot analysis; format: functional, cell-based; in short: as §3
[28] = target: Epidermal growth factor receptor (Homo sapiens) (UniProt P00533); test: Inhibition of EGFR phosphorylation at Tyr1068 residue in human HCT116 cells after 72 hrs by Western blot analysis; format: cell-based; settings: HCT-116; in short: as §3
[29] = target: Epidermal growth factor receptor (Homo sapiens) (UniProt P00533); test: Inhibition of EGFR phosphorylation at Tyr1068 residue in human HT-29 cells after 72 hrs by Western blot analysis; format: cell-based; in short: as §3
[30] = system: HT-29; test: Cytotoxicity against human HT-29 cells assessed as growth inhibition after 48 hrs by resazurin assay; format: functional, cell-based; settings: for IC50: HT-29, 48 h
In short: (§4)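 HCT116 or HT29 seeded at 2000 cells/well, grown 24 h, then given fresh complete McCoy's 5A (5% FBS, 0.1% DMSO final) containing serial compound concentrations for 48 h. Resazurin was added for 16 h and fluorescence read at ex 544/em 595 nm as a measure of living cells. IC50 was calculated by the Logit approach; values are mean ± SD.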

[31] = system: HCT-116; test: Cytotoxicity against human HCT116 cells assessed as growth inhibition after 48 hrs by resazurin assay; format: functional, cell-based; settings: for IC50: HCT-116, 48 h; in short: as §4

Structure (SMILES): COc1ccc(/C=C/c2cc(/C=C/c3ccc(OC)c(OC)c3)nc(NCCO)n2)cc1OC
- Ratio [1]: 2.1
- Ratio [2]: 17
- Ratio [3]: 19
- Activity [4]: Dose-dependent effect
- Activity [5]: Dose-dependent effect
- Activity [6]: Dose-dependent effect
- Activity [7]: Dose-dependent effect
- Activity [8]: Dose-dependent effect
- Activity [9]: Dose-dependent effect
- inhibition [10]: inactive
- inhibition [11]: Dose-dependent effect
- inhibition [12]: inactive
- inhibition [13]: Dose-dependent effect
- inhibition [14]: Dose-dependent effect
- fold change (FC) [15]: 21.4
- fold change (FC) [16]: 28.6
- fold change (FC) [17]: 25.7
- Activity [18]: Active
- Activity [19]: Active
- fold change (FC) [20]: 1.94
- fold change (FC) [21]: 1.86
- fold change (FC) [22]: 2.4
- fold change (FC) [23]: 1.78
- fold change (FC) [24]: 1.54
- fold change (FC) [25]: 2.05
- inhibition [26]: Dose-dependent effect
- inhibition [27]: Dose-dependent effect
- inhibition [28]: Dose-dependent effect
- inhibition [29]: Dose-dependent effect
- growth inhibition (GI) [30]: Dose-dependent effect
- IC50 [30]: 7.1 µM
- growth inhibition (GI) [31]: Dose-dependent effect
- IC50 [31]: 6.2 µM

Structure (SMILES): COc1ccc(/C=C/c2cc(/C=C/c3ccc(OC)c(OC)c3)nc(NCCCO)n2)cc1OC
- growth inhibition (GI) [30]: Dose-dependent effect
- IC50 [30]: 12.8 µM
- growth inhibition (GI) [31]: Dose-dependent effect
- IC50 [31]: 9.9 µM

Structure (SMILES): CCCNc1nc(/C=C/c2ccc(OC)c(OC)c2)cc(/C=C/c2ccc(OC)c(OC)c2)n1
- growth inhibition (GI) [30]: Dose-dependent effect
- IC50 [30]: > 100 µM
- growth inhibition (GI) [31]: Dose-dependent effect
- IC50 [31]: 28 µM
